In ChEMBL document CHEMBL1122644, “Ring-substituted 1,2-dialkylated 1,2-bis(hydroxyphenyl)ethanes. 2. Synthesis and estrogen receptor binding affinity of 4,4'-, 5,5'-, and 6,6'-disubstituted metahexestrols” (J Med Chem, 1984):

Key:
[1] = target: Estrogen receptor (Bos taurus) (UniProt Q9XSB5+P49884); test: Relative binding affinity for calf uterine estrogen receptor is the ratio of molar concentrations of 17-beta-estradiol and compound required to decrease amount of bound [3H]-E2 by 50% X 100.; format: protein assay
In short: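 Calf uterine cytosol incubated with [3H]estradiol and competitor at 4 °C for 16 h. Free ligand removed with dextran-coated charcoal, then centrifuged and a supernatant aliquot counted. Six competitor concentrations chosen to span 50% competition on a semilog plot. Molar concentrations of unlabeled estradiol and test compound giving 50% reduction in binding were read from the plot.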

[2] = target: T1, Estrogen receptor (Mus musculus) (UniProt O08537+P19785); test: Anti-estrogenic activity in mouse uterotrophic assay at 0 ug; format: functional; parameters: unit not given here
T1 sequence (O08537 whole entry, looked up): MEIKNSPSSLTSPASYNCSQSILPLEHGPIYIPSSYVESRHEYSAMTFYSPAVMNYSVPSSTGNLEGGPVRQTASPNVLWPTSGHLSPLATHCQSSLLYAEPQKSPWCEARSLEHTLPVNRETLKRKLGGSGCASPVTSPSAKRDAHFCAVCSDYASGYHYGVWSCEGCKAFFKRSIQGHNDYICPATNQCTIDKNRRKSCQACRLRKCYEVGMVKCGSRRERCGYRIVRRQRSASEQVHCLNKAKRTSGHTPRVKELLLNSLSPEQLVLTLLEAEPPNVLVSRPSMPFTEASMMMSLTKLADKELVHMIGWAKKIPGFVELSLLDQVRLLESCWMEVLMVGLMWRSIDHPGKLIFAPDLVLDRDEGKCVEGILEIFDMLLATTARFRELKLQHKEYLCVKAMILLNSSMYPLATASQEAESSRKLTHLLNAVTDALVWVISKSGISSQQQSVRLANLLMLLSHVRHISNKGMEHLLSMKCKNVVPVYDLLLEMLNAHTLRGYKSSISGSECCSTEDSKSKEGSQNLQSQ
T1 sequence (P19785 whole entry, looked up): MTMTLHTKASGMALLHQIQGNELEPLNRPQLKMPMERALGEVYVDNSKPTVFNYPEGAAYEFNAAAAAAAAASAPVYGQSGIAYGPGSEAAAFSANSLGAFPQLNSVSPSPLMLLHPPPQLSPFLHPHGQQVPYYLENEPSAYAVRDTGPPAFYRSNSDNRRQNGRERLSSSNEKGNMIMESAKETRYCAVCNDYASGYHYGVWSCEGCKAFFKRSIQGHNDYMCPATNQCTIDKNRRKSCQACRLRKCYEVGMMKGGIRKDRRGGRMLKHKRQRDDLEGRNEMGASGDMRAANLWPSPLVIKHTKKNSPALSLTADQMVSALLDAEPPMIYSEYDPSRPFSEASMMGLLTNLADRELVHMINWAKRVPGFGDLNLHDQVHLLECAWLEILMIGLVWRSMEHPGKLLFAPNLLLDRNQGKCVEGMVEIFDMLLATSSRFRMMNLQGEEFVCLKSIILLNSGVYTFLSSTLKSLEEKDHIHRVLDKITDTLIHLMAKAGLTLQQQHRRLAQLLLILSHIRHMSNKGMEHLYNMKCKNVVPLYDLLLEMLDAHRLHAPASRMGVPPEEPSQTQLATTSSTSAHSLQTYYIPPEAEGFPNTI
In short: (§1)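 Immature female NMRI mice, 20 days old (14.5 ± 1.2 g), randomized into groups of 10. Test compound in olive oil (0.1 mL) given subcutaneously daily for 3 days alongside estrone stimulation. Uteri removed 24 h after last injection, fixed in Bouin's solution, washed, dried and weighed. Readout is inhibition of estrone-stimulated uterine growth.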

[3] = target: T1, Estrogen receptor (Mus musculus); test: Anti-estrogenic activity in mouse uterotrophic assay at 1 ug; format: functional; parameters: unit not given here; in short: as §1
[4] = target: T1, Estrogen receptor (Mus musculus); test: Anti-estrogenic activity in mouse uterotrophic assay at 100 ug; format: functional; parameters: unit not given here; in short: as §1
[5] = target: T1, Estrogen receptor (Mus musculus); test: Anti-estrogenic activity in mouse uterotrophic assay at 25 ug; format: functional; in short: as §1
[6] = target: T1, Estrogen receptor (Mus musculus); test: Anti-estrogenic activity in mouse uterotrophic assay at 250 ug; format: functional; in short: as §1
[7] = target: T1, Estrogen receptor (Mus musculus); test: Anti-estrogenic activity in mouse uterotrophic assay at 5 ug; format: functional; in short: as §1
[8] = target: T1, Estrogen receptor (Mus musculus); test: Anti-estrogenic activity in mouse uterotrophic assay at 50 ug; format: functional; in short: as §1
[9] = target: T1, Estrogen receptor (Mus musculus); test: Estrogenic activity in mouse uterotrophic assay at 8 ug; format: functional
In short: (§2)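 Uterotrophic test in 20-day-old immature female NMRI mice (14.5 ± 1.2 g), 10 per group. Daily s.c. injections of compound in 0.1 mL olive oil for 3 days. Uteri excised 24 h after final dose, Bouin-fixed, washed, dried and weighed to measure stimulation of uterine growth.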

[10] = target: T1, Estrogen receptor (Mus musculus); test: Estrogenic activity in mouse uterotrophic assay at 80 ug; format: functional; in short: as §2
[11] = target: T1, Estrogen receptor (Mus musculus); test: Estrogenic activity in mouse uterotrophic assay at 800 ug; format: functional; in short: as §2
[12] = target: T1, Estrogen receptor (Mus musculus); test: Estrogenic activity in mouse uterotrophic assay at 0 ug; format: functional; parameters: unit not given here; in short: as §2
[13] = target: T1, Estrogen receptor (Mus musculus); test: Estrogenic activity in mouse uterotrophic assay at 16 ug; format: functional; in short: as §2
[14] = target: T1, Estrogen receptor (Mus musculus); test: Estrogenic activity in mouse uterotrophic assay at 2 ug; format: functional; in short: as §2
[15] = target: T1, Estrogen receptor (Mus musculus); test: Estrogenic activity in mouse uterotrophic assay at 240 ug; format: functional; in short: as §2
[16] = target: T1, Estrogen receptor (Mus musculus); test: Anti-estrogenic activity as inhibition of estrone-stimulated uterine growth in mice at 50 mg/kg; format: functional, organism-based; parameters: dose 50 mg/kg; in short: as §1
[17] = target: T1, Estrogen receptor (Mus musculus); test: Anti-estrogenic activity as inhibition of estrone-stimulated uterine growth in mice at 5 mg/kg; format: functional, organism-based; parameters: dose 5 mg/kg; in short: as §1
[18] = target: T1, Estrogen receptor (Mus musculus); test: Anti-estrogenic activity as inhibition of estrone-stimulated uterine growth in mice at 25 mg/kg; format: functional, organism-based; parameters: dose 25 mg/kg; in short: as §1
[19] = target: T1, Estrogen receptor (Mus musculus); test: Anti-estrogenic activity as inhibition of estrone-stimulated uterine growth in mice at 100 mg/kg; format: functional, organism-based; parameters: dose 100 mg/kg; in short: as §1
[20] = target: T1, Estrogen receptor (Mus musculus); test: Anti-estrogenic activity as inhibition of estrone-stimulated uterine growth in mice at 1 mg/kg; format: functional, organism-based; parameters: dose 1 mg/kg; in short: as §1
[21] = target: T1, Estrogen receptor (Mus musculus); test: Anti-estrogenic activity as inhibition of estrone-stimulated uterine growth in mice at 250 mg/kg; format: functional, organism-based; parameters: dose 250 mg/kg; in short: as §1
[22] = target: T1, Estrogen receptor (Mus musculus); test: Anti-estrogenic activity in mouse uterotrophic assay at 2.5 ug; format: functional; in short: as §1
[23] = target: T1, Estrogen receptor (Mus musculus); test: Anti-estrogenic activity in mouse uterotrophic assay at 500 ug; format: functional; in short: as §1
[24] = target: T1, Estrogen receptor (Mus musculus); test: Estrogenic activity in mouse uterotrophic assay at 0.8 ug; format: functional; in short: as §2
[25] = target: T1, Estrogen receptor (Mus musculus); test: Estrogenic activity in mouse uterotrophic assay at 24 ug; format: functional; in short: as §2
[26] = target: T1, Estrogen receptor (Mus musculus); test: Anti-estrogenic activity as inhibition of estrone-stimulated uterine growth in mice at 2.5 mg/kg; format: functional, organism-based; parameters: dose 2.5 mg/kg; in short: as §1
[27] = target: T1, Estrogen receptor (Mus musculus); test: Estrogenic activity as uterotrophic effect in mice at 800 ug dose; format: functional; in short: as §2
[28] = target: T1, Estrogen receptor (Mus musculus); test: Anti-estrogenic activity in mouse uterotrophic assay at 10 ug; format: functional; parameters: unit not given here; in short: as §1
[29] = target: T1, Estrogen receptor (Mus musculus); test: Estrogenic activity in mouse uterotrophic assay at 1 ug; format: functional; in short: as §2
[30] = target: T1, Estrogen receptor (Mus musculus); test: Estrogenic activity in mouse uterotrophic assay at 10 ug; format: functional; parameters: unit not given here; in short: as §2
[31] = target: T1, Estrogen receptor (Mus musculus); test: Estrogenic activity in mouse uterotrophic assay at 100 ug; format: functional; parameters: unit not given here; in short: as §2
[32] = target: T1, Estrogen receptor (Mus musculus); test: Estrogenic activity in mouse uterotrophic assay at 1000 ug; format: functional; parameters: unit not given here; in short: as §2
[33] = target: T1, Estrogen receptor (Mus musculus); test: Estrogenic activity in mouse uterotrophic assay at 0.1 ug; format: functional; in short: as §2
[34] = target: T1, Estrogen receptor (Mus musculus); test: Anti-estrogenic activity as inhibition of estrone-stimulated uterine growth in mice at 10 mg/kg; format: functional, organism-based; parameters: dose 10 mg/kg; in short: as §1

CCC(c1ccc(O)c(C)c1)C(CC)c1ccc(O)c(C)c1 (stereo not given) showed an RBA [1] of 8.1.

Compound CCC(c1ccc([N+](=O)[O-])c(O)c1)C(CC)c1ccc([N+](=O)[O-])c(O)c1 (stereo not given) has an RBA [1] of 0.02.

Work on CCC(c1cc(O)cc(Cl)c1)C(CC)c1cc(O)cc(Cl)c1 (stereo not given) yielded an RBA [1] of 0.03.

Compound CCOCc1ccc(C(CC)C(CC)c2ccc(COCC)c(O)c2)cc1O (stereo not given) has an RBA [1] of less than 0.01.

For CCc1ccc(C(CC)C(CC)c2ccc(CC)c(O)c2)cc1O (stereo not given), the RBA [1] was 0.04.

In the case of CCC(c1ccc(O)c(Cl)c1)C(CC)c1ccc(O)c(Cl)c1 (stereo not given), the RBA [1] is reported as 1.6.

CCC(c1ccc(CN(C)C)c(O)c1)C(CC)c1ccc(CN(C)C)c(O)c1 (stereo not given) showed an RBA [1] of less than 0.01.

For CCC(c1cc(O)ccc1O)C(CC)c1cc(O)ccc1O (stereo not given), the RBA [1] was less than 0.01.

In the case of CCC(c1ccc(COC)c(O)c1)C(CC)c1ccc(COC)c(O)c1 (stereo not given), the RBA [1] is reported as 0.03.

In the case of CCC(c1ccc(O)c(N)c1)C(CC)c1ccc(O)c(N)c1 (stereo not given), the RBA [1] is reported as 5.6.

Compound CCC(c1ccc(F)c(O)c1)C(CC)c1ccc(F)c(O)c1 (stereo not given) has an RBA [1] of 1.1, an Activity [2] of 13.5 and an Activity [3] of 34.2. The Activity [4] was 22.4, the Activity [5] was 28.6 and the Activity [6] was 24.4. It also gave an Activity [7] of 30.2, an Activity [8] of 24.7 and an Activity [9] of 18.5. The Activity [10] was 31.8, the Activity [11] was 32.6 and the Activity [12] was 8.7. It also gave an Activity [13] of 25.4, an Activity [14] of 8.9 and an Activity [15] of 32.8. The inhibition [16] was 50%, the inhibition [17] was 25% and the inhibition [18] was 32%. It also gave an inhibition [19] of 60%, an inhibition [20] of 7% and an inhibition [21] of 51%.

CCOCc1cc(C(CC)C(CC)c2ccc(O)c(COCC)c2)ccc1O (stereo not given) showed an RBA [1] of 0.18.

For CCC(c1cccc(O)c1)C(CC)c1cccc(O)c1 (stereo not given), the RBA [1] was 10, the Activity [2] was 12.5 and the Activity [22] was 29.5. For the same compound, the Activity [5] was 28.1, the Activity [7] was 23.5 and the Activity [8] was 28.3. For the same compound, the Activity [23] was 30.9, the Activity [9] was 14.4 and the Activity [10] was 30.5. For the same compound, the Activity [12] was 10.7, the Activity [24] was 11.8 and the Activity [25] was 18.5. It also gave an inhibition [26] of 27% and a Weight (mg/g) [27] of 30.8%.

CCC(c1ccc(O)c(N(C)C)c1)C(CC)c1ccc(O)c(N(C)C)c1 (stereo not given) gave an RBA [1] of less than 0.01.

CCC(c1ccc(O)c(Br)c1)C(CC)c1ccc(O)c(Br)c1 (stereo not given) was tested, and the RBA [1] was 0.25.

CCC(c1cc(O)ccc1Cl)C(CC)c1cc(O)ccc1Cl (stereo not given) was tested, and the RBA [1] was 4.2, the Activity [2] was 13.7 and the Activity [3] was 40.6. The Activity [28] was 41, the Activity [4] was 41.5 and the Activity [12] was 13.7. The Activity [29] was 25.1, the Activity [30] was 47.8 and the Activity [31] was 41.6. For the same compound, the Activity [32] was 38.5 and the Activity [33] was 16.7.

Work on CCC(c1ccc(O)c(F)c1)C(CC)c1ccc(O)c(F)c1 (stereo not given) yielded an RBA [1] of 16.

With CCC(c1ccc(C)c(O)c1)C(CC)c1ccc(C)c(O)c1 (stereo not given) the RBA [1] was 0.73, the Activity [2] was 14.8 and the Activity [3] was 34.3. For the same compound, the Activity [28] was 39.6, the Activity [4] was 41.8 and the Activity [12] was 13.9. It also gave an Activity [29] of 21.7, an Activity [30] of 45 and an Activity [31] of 46.2. For the same compound, the Activity [32] was 43.5, the inhibition [34] was 3% and the inhibition [20] was 24%. For the same compound, the Activity [33] was 14.3.

For CCC(c1cc(O)cc(O)c1)C(CC)c1cc(O)cc(O)c1 (stereo not given), the RBA [1] was 0.01.

For CCC(c1ccc(O)c(CN(C)C)c1)C(CC)c1ccc(O)c(CN(C)C)c1 (stereo not given), the RBA [1] was 0.04.
